Activity calls are given as the source filed them. No cut-off for these calls is given here.
Tests used:
[1] = Aqueous solubility of the compound in saline solution; type: physicochemical
Homo sapiens = species: Homo sapiens; assay: Selectivity index, ratio of IC50 for human recombinant MAO-B to IC50 for human recombinant MAO-A
How it was run: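 Selectivity index for MAO A = IC50(MAO B)/IC50(MAO A), with both human isoforms assayed against kynuramine substrate.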

[2] = molecular target: T1, 5-hydroxytryptamine receptor 1A (Homo sapiens) (UniProt P08908); assay: Displacement of [3H]8-OH-DPAT from human 5-HT1A receptor at 1 uM relative to control
T1 sequence (whole entry): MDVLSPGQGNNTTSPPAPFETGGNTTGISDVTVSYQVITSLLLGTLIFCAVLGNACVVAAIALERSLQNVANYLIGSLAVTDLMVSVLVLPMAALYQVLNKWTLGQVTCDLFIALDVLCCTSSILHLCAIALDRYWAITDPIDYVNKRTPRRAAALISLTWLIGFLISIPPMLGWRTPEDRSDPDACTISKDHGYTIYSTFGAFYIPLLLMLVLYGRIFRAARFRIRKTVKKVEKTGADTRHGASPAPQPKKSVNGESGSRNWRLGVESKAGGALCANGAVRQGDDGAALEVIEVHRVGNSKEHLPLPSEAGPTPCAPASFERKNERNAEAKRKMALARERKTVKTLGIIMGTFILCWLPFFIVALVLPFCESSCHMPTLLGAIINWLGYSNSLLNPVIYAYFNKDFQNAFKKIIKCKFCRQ
How it was run: (§1)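 Competition binding run by a contract lab, read as % inhibition of control specific binding at a single test concentration. Radioligand per target: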

[3] = molecular target: Sodium-dependent dopamine transporter (Homo sapiens) (UniProt Q01959); assay: Displacement of [3H]BTCP from human dopamine transporter at 1 uM relative to control; how it was run: as §1
[4] = molecular target: 5-hydroxytryptamine receptor 2A (Homo sapiens) (UniProt P28223); assay: Displacement of [3H]-ketanserin from human 5-HT2A receptor at 1 uM relative to control; how it was run: as §1
[5] = molecular target: Histamine H1 receptor (Homo sapiens) (UniProt P35367); assay: Displacement of histamine from human histamine H1 receptor at 1 uM relative to control; how it was run: as §1
[6] = molecular target: Adrenergic receptor alpha-1 (Rattus norvegicus) (UniProt P15823+P23944+P43140); assay: Displacement of [3H]-prazosin from rat alpha-1 adrenergic receptor at 10 uM relative to control; how it was run: as §1
[7] = molecular target: Sodium-dependent serotonin transporter (Homo sapiens) (UniProt P31645); assay: Displacement of [3H]-imipramine from human serotonin transporter at 10 uM relative to control; how it was run: as §1
[8] = molecular target: Sodium-dependent noradrenaline transporter (Homo sapiens) (UniProt P23975); assay: Displacement of [3H]-nisoxetin from human norepinephrine transporter at 1 uM relative to control; how it was run: as §1
Rattus norvegicus [9] = assay: In vivo inhibition of MAO-A in Sprague-Dawley rat assessed as increase in 3-methoxytyramine level in brain striatum at 43 umol/kg, sc up to 2 hrs by microdialysis method; type: functional, organism-based
How it was run: (§2)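 Single subcutaneous dose to freely moving rats. Striatal DOPAC and 3-MT were sampled by microdialysis and measured by HPLC/EC over 2 h after dosing at time 0. Levels are expressed as % of saline control (n = 1–2).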

Rattus norvegicus [10] = assay: In vivo inhibition of MAO-A in Sprague-Dawley rat assessed as decrease in 3,4-dihydroxyphenylacetic acid level in brain striatum at 43 umol/kg, sc up to 2 hrs by microdialysis method; type: functional, organism-based; how it was run: as §2
[11] = molecular target: Adrenergic receptor alpha-2 (Rattus norvegicus) (UniProt P22086+P19328+P22909); assay: Displacement of [3H]-RX-821002 from rat alpha-2 adrenergic receptor at 1 uM relative to control; how it was run: as §1
[12] = molecular target: T2, Amine oxidase [flavin-containing] A (Homo sapiens, UniProt P21397); assay: Inhibition of human recombinant MAO-A assessed as kynuramine oxidation to 4-hydroxyquinoline after 40 mins by LC-MS/MS analysis
T2 sequence (P21397 whole entry): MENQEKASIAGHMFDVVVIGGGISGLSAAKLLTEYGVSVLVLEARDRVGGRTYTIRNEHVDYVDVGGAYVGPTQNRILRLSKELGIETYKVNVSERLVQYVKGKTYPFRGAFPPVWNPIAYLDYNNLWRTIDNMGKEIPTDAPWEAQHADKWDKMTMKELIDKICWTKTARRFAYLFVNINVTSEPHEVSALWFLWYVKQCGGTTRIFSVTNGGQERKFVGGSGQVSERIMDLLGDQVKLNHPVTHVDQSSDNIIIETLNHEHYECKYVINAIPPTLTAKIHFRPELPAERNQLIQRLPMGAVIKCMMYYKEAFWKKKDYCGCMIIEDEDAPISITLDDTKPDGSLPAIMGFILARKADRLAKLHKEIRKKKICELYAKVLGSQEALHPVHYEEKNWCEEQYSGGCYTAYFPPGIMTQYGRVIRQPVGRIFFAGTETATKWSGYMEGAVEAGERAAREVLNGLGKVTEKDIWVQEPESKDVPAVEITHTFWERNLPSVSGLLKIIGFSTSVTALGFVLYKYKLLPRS
How it was run: (§3)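 Human MAO A and MAO B inhibition using kynuramine as a mixed substrate for both isoforms. IC50 is given as the mean ± SE of duplicate determinations.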

[13] = molecular target: T3, Amine oxidase [flavin-containing] B (Homo sapiens, UniProt P27338); assay: Inhibition of human recombinant MAO-B assessed as kynuramine oxidation to 4-hydroxyquinoline after 40 mins by LC-MS/MS analysis; how it was run: as §3
T3 sequence (P27338 whole entry): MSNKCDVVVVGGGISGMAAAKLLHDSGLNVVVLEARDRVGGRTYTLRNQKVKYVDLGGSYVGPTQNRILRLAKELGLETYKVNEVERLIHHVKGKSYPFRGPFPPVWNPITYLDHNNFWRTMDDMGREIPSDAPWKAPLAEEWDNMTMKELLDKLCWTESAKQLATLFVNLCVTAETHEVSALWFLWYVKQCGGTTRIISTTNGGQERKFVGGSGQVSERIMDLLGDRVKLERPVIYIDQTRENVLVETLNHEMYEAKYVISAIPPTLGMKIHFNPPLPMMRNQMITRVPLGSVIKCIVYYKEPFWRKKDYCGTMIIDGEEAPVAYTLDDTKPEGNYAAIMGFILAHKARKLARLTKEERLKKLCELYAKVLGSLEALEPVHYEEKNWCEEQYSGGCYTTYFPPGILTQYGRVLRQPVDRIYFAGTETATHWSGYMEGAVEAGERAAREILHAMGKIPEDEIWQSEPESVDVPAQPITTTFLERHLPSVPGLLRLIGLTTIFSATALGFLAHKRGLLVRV

[14] = Metabolic stability in rat liver microsomes assessed as compound remaining at 5 uM after 60 mins by LC-MS/MS analysis; type: ADME; details: read-out: Stability
How it was run: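 Incubation with rat liver microsomes, read as % of compound remaining after 60 min.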

D(2) dopamine receptor = D(2) dopamine receptor (Homo sapiens, UniProt P14416); assay: Antagonist activity at dopamine D2 receptor (unknown origin) expressed in HEK cells co-expressing Gqi5 assessed as inhibition of dopamine-induced effect by FLIPR assay; type: cell-based, HEK293
Rattus norvegicus [15] = assay: In vivo inhibition of MAO-A in Sprague-Dawley rat assessed as 5-hydroxyindoleacetic acid in brain striatum at 100 umol/kg, sc after 1 hr by HPLC/EC analysis relative to control; type: functional; design: scale not given: the % may be the effect or the level left
How it was run: (§4)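 Freely moving rats dosed subcutaneously and sacrificed 1 h later. Striatal DOPAC, 3-MT and 5-HIAA were measured post mortem and expressed as % of saline control (n = 4). Significance was by Student's t-test, P < 0.05.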

Rattus norvegicus [16] = assay: In vivo inhibition of MAO-A in Sprague-Dawley rat assessed as 3,4-dihydroxyphenylacetic acid level in brain striatum at 100 umol/kg, sc after 1 hr by HPLC/EC analysis relative to control; type: functional; design: scale not given: the % may be the effect or the level left; how it was run: as §4
Rattus norvegicus [17] = assay: In vivo inhibition of MAO-A in Sprague-Dawley rat assessed as 3-methoxytyramine level in brain striatum at 100 umol/kg, sc after 1 hr by HPLC/EC analysis relative to control; type: functional; design: scale not given: the % may be the effect or the level left; how it was run: as §4
Rattus norvegicus [18] = assay: In vivo inhibition of MAO-A in Sprague-Dawley rat assessed as 3-methoxytyramine level in brain striatum at 80 umol/kg, sc after 1 hr by HPLC/EC analysis relative to control; type: functional; design: scale not given: the % may be the effect or the level left; how it was run: as §4
Rattus norvegicus [19] = assay: In vivo inhibition of MAO-A in Sprague-Dawley rat assessed as 3,4-dihydroxyphenylacetic acid level in brain striatum at 80 umol/kg, sc after 1 hr by HPLC/EC analysis relative to control; type: functional; design: scale not given: the % may be the effect or the level left; how it was run: as §4
Rattus norvegicus [20] = assay: In vivo inhibition of MAO-A in Sprague-Dawley rat assessed as 5-hydroxyindoleacetic acid in brain striatum at 80 umol/kg, sc after 1 hr by HPLC/EC analysis relative to control; type: functional; design: scale not given: the % may be the effect or the level left; how it was run: as §4

Chain of 5-hydroxytryptamine receptor 2A (Homo sapiens) (P28223 whole entry): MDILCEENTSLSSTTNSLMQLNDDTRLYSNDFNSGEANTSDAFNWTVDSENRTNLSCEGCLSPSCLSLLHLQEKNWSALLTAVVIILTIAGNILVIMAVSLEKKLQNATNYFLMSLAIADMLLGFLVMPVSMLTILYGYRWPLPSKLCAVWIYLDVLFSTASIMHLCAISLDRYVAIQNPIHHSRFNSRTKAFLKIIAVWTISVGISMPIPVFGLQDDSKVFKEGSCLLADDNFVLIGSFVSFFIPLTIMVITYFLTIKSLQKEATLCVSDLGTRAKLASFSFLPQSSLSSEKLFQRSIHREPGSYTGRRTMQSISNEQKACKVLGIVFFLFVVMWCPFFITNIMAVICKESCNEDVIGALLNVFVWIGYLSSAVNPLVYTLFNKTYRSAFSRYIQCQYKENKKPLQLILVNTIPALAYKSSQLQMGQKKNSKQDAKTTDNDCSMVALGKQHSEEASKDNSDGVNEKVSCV
Chain of Sodium-dependent serotonin transporter (Homo sapiens) (P31645 whole entry, looked up): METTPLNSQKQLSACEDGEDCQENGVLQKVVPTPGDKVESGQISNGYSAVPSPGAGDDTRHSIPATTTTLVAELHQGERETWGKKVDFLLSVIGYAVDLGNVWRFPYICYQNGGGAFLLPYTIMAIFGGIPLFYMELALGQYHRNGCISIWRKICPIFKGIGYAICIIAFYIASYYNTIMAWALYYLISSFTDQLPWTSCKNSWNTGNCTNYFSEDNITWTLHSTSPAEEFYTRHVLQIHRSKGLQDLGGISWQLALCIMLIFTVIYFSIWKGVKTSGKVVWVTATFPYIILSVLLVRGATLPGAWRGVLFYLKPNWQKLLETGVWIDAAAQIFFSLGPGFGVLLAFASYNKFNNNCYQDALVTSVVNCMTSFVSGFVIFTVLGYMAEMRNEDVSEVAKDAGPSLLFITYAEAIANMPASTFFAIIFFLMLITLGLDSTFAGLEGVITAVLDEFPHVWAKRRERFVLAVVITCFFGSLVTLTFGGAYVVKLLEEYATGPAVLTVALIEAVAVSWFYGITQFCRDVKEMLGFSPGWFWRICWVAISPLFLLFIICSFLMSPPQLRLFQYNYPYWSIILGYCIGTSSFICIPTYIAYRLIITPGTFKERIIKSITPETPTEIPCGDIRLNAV
Chain of Sodium-dependent dopamine transporter (Homo sapiens) (Q01959 whole entry): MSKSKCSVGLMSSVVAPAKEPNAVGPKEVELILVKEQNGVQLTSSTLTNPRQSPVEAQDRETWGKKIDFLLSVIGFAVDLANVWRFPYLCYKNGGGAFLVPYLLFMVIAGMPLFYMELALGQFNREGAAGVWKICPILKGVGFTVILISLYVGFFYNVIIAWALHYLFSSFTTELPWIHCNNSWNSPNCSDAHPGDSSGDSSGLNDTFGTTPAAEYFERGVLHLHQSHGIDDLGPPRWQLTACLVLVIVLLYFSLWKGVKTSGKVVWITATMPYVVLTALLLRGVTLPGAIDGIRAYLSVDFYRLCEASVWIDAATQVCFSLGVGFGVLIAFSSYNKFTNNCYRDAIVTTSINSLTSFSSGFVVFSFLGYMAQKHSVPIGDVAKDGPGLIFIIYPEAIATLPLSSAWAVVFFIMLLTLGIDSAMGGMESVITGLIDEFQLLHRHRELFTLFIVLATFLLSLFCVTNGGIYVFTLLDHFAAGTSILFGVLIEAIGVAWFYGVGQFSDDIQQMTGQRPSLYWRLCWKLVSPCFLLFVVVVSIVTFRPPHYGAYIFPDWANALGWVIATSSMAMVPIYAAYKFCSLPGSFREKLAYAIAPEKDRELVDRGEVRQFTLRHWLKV
Chain of D(2) dopamine receptor (P14416 whole entry): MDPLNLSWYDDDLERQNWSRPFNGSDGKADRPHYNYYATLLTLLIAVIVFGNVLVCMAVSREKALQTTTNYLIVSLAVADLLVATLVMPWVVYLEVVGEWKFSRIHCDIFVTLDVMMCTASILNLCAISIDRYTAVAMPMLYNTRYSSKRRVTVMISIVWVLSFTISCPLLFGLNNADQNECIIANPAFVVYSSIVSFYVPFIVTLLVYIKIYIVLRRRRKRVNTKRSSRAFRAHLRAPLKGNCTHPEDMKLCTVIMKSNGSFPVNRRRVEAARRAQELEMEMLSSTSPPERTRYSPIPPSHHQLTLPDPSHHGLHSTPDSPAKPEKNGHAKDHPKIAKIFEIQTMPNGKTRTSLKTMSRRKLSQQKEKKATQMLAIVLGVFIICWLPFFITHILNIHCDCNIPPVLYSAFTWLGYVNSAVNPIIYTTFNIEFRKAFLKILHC
Chain of Sodium-dependent noradrenaline transporter (Homo sapiens) (P23975 whole entry): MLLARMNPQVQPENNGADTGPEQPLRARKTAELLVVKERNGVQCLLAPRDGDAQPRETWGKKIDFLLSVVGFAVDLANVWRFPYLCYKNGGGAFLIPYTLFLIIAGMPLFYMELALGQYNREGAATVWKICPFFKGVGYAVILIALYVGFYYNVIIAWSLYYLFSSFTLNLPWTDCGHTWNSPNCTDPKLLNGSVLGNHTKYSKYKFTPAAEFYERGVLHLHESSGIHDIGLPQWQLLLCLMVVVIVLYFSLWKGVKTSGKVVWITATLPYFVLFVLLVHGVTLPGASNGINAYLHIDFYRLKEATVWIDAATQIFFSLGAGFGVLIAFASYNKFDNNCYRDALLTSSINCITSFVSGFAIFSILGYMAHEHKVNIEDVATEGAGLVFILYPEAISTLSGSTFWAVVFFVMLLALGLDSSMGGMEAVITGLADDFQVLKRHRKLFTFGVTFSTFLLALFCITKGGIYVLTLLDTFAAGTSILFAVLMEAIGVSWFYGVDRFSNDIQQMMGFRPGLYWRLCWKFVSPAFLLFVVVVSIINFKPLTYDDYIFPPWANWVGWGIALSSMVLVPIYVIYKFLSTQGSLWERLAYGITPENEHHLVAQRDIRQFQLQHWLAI
Chain of Histamine H1 receptor (Homo sapiens) (P35367 whole entry): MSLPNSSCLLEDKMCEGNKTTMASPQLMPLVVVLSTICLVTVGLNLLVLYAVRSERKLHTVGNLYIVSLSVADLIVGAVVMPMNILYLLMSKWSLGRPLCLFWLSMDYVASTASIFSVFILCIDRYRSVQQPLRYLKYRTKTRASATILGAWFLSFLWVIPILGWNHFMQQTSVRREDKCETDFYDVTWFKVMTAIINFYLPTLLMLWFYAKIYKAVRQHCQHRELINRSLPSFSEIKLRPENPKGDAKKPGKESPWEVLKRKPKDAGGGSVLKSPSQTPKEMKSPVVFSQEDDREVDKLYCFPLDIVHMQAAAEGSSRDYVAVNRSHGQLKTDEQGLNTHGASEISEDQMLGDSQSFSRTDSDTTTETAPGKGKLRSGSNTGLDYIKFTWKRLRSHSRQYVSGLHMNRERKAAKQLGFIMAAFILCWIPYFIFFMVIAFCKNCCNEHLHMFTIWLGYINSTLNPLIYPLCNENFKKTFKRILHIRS

| Structure (SMILES) | solubility [1] | Ratio IC50 (Homo sapiens) | IC50 [12] | IC50 [13] | also measured |
| --- | --- | --- | --- | --- | --- |
| Cl.O=c1oc2ccc([N+](=O)[O-])cc2cc1CN1CCCC1 | > 5000 µg/mL |  |  |  |  |
| N[C@@H]1C[C@H]1c1ccccc1.N[C@H]1C[C@@H]1c1ccccc1 |  | 1 |  |  |  |
| Nc1ccc2oc(=O)c(CN3CCCC3)cc2c1 |  | > 26.5 |  |  | inhibition [2]: 0%; inhibition [3]: 0%; inhibition [4]: -4%; inhibition [5]: 13%; inhibition [6]: 4%; inhibition [7]: 1%; inhibition [8]: -2%; inhibition (Rattus norvegicus [9]): Active; inhibition (Rattus norvegicus [10]): Active; inhibition [11]: 2% |
| CCCCOc1ccc2oc(=O)c(CNCC)cc2c1 |  | 3.7 | 1.95 µM | 7.34 µM |  |
| Cl.O=c1oc2ccccc2cc1CN1CCCC1 | > 5000 µg/mL |  |  |  |  |
| CCCNCc1cc2ccccc2oc1=O [listing 1 of 2 here] |  |  | 17.1 µM | 62.3 µM | remaining at 1 h, 5 µM [14]: 0%; IC50 (D(2) dopamine receptor): > 30 µM; Activity (Rattus norvegicus [15]): 116%; Activity (Rattus norvegicus [16]): 70%; Activity (Rattus norvegicus [17]): 89% |
| CCCOc1ccc2oc(=O)c(CN3CCCC3)cc2c1 |  | 10.3 | 2.16 µM | 22.3 µM |  |
| COc1ccc2oc(=O)c(CN3CCCC3)cc2c1.Cl | > 5000 µg/mL |  |  |  |  |
| CCCNCc1cc2ccccc2oc1=O.Cl | > 5000 µg/mL |  |  |  |  |
| O=c1oc2ccc(O)cc2cc1CN1CCCC1 [listing 1 of 2 here] |  | > 68 |  |  |  |
| CCCNCc1cc2ccccc2oc1=O [listing 2 of 2 here] |  | 3.6 |  |  |  |
| O=c1oc2ccc(O)cc2cc1CN1CCCC1 [listing 2 of 2 here] |  |  | 1.46 µM | > 100 µM | Activity (Rattus norvegicus [18]): 126%; Activity (Rattus norvegicus [19]): 47%; Activity (Rattus norvegicus [20]): 86% |
| COc1ccc2oc(=O)c(CN3CCCC3)cc2c1 |  | > 22.3 |  |  |  |

— ChEMBL document CHEMBL3112537, “A novel series of 6-substituted 3-(pyrrolidin-1-ylmethyl)chromen-2-ones as selective monoamine oxidase (MAO) A inhibitors” (Eur J Med Chem, 2014)
